Results reported in ChEMBL document CHEMBL3259611, “Suppression of inflammatory responses by handelin, a guaianolide dimer from Chrysanthemum boreale, via downregulation of NF-κB signaling and pro-inflammatory cytokine production” (J Nat Prod, 2014).
Active and inactive are the calls of the source. The calls are words filed in the database; no cut-off is given here.

Legend:
RAW264.7 [1] = assay: Antiinflammatory activity in mouse RAW264.7 cells assessed as inhibition LPS-induced IL-1beta protein expression at 10 uM after 4 hrs by Western blotting analysis; format: functional
Summary of the method: (§1)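 RAW 264.7 cells stimulated with LPS (1 μg/mL) with or without compound for 4 h. Lysates were resolved by 6−15% SDS-PAGE and blotted to PVDF. Blocked in 5% milk/PBST, primary antibody overnight at 4 °C, secondary antibody 2 h, detected by ECL. Triplicate, representative of three experiments.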

JNK1/JNK2 (Mus musculus) = JNK1/JNK2 (Mus musculus) (UniProt Q91Y86+Q9WTU6); assay: Inhibition LPS-induced JNK1/2 phosphorylation at Thr183/[…] in mouse RAW264.7 cells at 20 uM administered 30 mins prior to LPS challenge measured after 30 mins by Western blotting analysis; format: cell-based
Summary of the method: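 RAW 264.7 cells pretreated with compound for 30 min, then stimulated with LPS for 30 min. Protein extracts were Western blotted for phosphorylated ERK and JNK (SDS-PAGE, PVDF, ECL detection).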

RAW264.7 [2] = assay: Antiinflammatory activity in mouse RAW264.7 cells assessed as inhibition of LPS-induced nitric oxide production administered 30 mins prior to LPS challenge measured after 20 hrs by Griess assay; format: functional, cell-based
Summary of the method: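 RAW 264.7 cells at 3 × 10^5 cells/mL in phenol red-free 10% FBS DMEM, pretreated for 30 min, then given 1 μg/mL LPS for 20 h. Nitrite in the medium was read by Griess reaction at 540 nm against a sodium nitrite standard curve. % inhibition was calculated versus vehicle control, and IC50 by nonlinear regression. Mean ± SD of triplicates.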

[3] = molecular target: T1, Nuclear factor NF-kappa-B p105 subunit (Mus musculus) (UniProt P25799); assay: Inhibition of LPS-induced NF-kappaB p50 binding to DNA in mouse RAW264.7 cells at 10 to 40 uM after 1.5 hrs by spectrophotometry; format: cell-based
T1 sequence (whole entry): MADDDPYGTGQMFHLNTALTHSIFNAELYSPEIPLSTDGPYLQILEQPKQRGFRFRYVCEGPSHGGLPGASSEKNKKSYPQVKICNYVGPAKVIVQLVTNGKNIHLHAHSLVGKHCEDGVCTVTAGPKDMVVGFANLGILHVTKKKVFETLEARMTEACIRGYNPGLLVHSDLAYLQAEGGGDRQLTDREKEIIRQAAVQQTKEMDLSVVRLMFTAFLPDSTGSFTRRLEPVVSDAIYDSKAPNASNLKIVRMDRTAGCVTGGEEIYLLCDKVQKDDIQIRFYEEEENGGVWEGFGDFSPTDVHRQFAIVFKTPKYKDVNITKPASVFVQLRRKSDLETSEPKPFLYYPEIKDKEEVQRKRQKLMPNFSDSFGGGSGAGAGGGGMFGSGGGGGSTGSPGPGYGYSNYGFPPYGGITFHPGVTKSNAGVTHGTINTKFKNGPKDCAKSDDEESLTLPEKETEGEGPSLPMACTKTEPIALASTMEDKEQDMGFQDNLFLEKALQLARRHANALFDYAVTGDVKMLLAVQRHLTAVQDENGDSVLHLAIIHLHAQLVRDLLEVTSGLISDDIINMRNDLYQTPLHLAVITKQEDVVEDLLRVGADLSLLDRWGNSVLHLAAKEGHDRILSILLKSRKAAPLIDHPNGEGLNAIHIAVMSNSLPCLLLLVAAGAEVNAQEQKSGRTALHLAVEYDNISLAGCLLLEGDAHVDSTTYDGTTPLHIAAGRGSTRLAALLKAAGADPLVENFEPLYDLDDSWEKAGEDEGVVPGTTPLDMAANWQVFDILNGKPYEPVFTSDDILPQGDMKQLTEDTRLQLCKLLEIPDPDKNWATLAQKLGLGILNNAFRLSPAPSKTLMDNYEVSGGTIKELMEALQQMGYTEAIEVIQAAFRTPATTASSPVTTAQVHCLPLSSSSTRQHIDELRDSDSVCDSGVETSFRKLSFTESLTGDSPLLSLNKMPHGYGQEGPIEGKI

RAW264.7 [4] = assay: Antiinflammatory activity in mouse RAW264.7 cells assessed as inhibition LPS-induced IL-1beta protein expression after 4 hrs by Western blotting analysis; format: functional, cell-based; summary of the method: as §1
RAW264.7 [5] = assay: Antiinflammatory activity in mouse RAW264.7 cells assessed as inhibition LPS-induced IL-1beta mRNA expression at 40 uM after 4 hrs by RT-PCR analysis relative to control; format: functional
Summary of the method: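 RAW 264.7 cells stimulated with LPS (1 μg/mL) with or without compound for 4 h. Total RNA was isolated and cytokine mRNA was analysed by RT-PCR: 94 °C 4 min, then 25−30 cycles of 94/55/72 °C for 30 s each, then 72 °C 5 min. Products were run on 2% agarose and stained with SYBR-Safe. Triplicate, representative of three experiments.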

Rattus norvegicus = assay: Antiinflammatory activity in rat paw edema model assessed as inhibition of carrageenan-induced paw edema at 20 mg/kg, po administered 30 mins prior to carrageenan challenge measured after 4 hrs relative to vehicle-treated control; format: functional
Summary of the method: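 Male Sprague–Dawley rats (150–170 g, 5 weeks old); compound dissolved in 0.5% CMC-Na and given orally 30 min before subplantar injection of 0.1 mL 1% carrageenan suspension in saline into the right hind paw, with saline injected into the left. Paw volume read by plethysmometer at 0 h and up to 6 h; n = 6.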

[6] = molecular target: T1, Nuclear factor NF-kappa-B p105 subunit (Mus musculus); assay: Inhibition of LPS-induced NFkappaB P50 protein nuclear translocation in mouse RAW264.7 cells at 20 uM after 30 mins by Western blotting analysis relative to control; format: cell-based
Summary of the method: (§2)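 Macrophages were exposed to compound for 30 min before LPS stimulation, with proteins extracted 30 min later. Nuclear extracts were prepared in Tris/KCl/NP-40 lysis buffer, then 420 mM NaCl buffer, and the cytosolic fraction was kept for IκB-α. Western blot on PVDF with ECL detection. Tests in triplicate; representative of three separate experiments.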

RAW264.7 [7] = assay: Antiinflammatory activity in mouse RAW264.7 cells assessed as inhibition LPS-induced TNF-alpha protein expression at 10 uM after 4 hrs by Western blotting analysis relative to control; format: functional
RAW264.7 [8] = assay: Antiinflammatory activity in mouse RAW264.7 cells assessed as inhibition of LPS-induced iNOS protein expression after 16 hrs by Western blotting analysis; format: functional, cell-based
[9] = molecular target: T1, Nuclear factor NF-kappa-B p105 subunit (Mus musculus); assay: Inhibition of LPS-induced NFkappaB P50 protein nuclear translocation in mouse RAW264.7 cells at 10 uM after 30 mins by Western blotting analysis relative to control; format: cell-based; summary of the method: as §2
RAW264.7 [10] = assay: Antiinflammatory activity in mouse RAW264.7 cells assessed as inhibition LPS-induced IL-1beta protein expression at 20 uM after 4 hrs by Western blotting analysis; format: functional; summary of the method: as §1
RAW264.7 [11] = assay: Antiinflammatory activity in mouse RAW264.7 cells assessed as inhibition of LPS-induced COX2 mRNA expression at 10 uM after 5 hrs by RT-PCR analysis relative to control; format: functional
Summary of the method: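 RAW 264.7 cells exposed to 1 μg/mL LPS with or without compound for 5 h. Total RNA was analysed by RT-PCR: 25−30 cycles with annealing at 55 °C. Products were separated on 2% agarose gel with SYBR-Safe staining. Experiments in triplicate.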

JNK1/JNK2 (Mus musculus), sequence (Q91Y86 whole entry, looked up): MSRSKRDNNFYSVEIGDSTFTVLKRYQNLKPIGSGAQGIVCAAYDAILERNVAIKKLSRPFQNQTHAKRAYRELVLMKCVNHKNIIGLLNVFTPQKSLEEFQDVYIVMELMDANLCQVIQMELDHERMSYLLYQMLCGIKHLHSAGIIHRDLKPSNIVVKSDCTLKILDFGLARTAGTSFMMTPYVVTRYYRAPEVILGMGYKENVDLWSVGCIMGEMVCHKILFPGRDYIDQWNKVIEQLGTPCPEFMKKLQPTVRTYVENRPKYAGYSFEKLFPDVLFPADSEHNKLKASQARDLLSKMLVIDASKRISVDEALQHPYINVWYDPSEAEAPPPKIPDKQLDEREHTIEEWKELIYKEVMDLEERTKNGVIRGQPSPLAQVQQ
JNK1/JNK2 (Mus musculus), sequence (Q9WTU6 whole entry, looked up): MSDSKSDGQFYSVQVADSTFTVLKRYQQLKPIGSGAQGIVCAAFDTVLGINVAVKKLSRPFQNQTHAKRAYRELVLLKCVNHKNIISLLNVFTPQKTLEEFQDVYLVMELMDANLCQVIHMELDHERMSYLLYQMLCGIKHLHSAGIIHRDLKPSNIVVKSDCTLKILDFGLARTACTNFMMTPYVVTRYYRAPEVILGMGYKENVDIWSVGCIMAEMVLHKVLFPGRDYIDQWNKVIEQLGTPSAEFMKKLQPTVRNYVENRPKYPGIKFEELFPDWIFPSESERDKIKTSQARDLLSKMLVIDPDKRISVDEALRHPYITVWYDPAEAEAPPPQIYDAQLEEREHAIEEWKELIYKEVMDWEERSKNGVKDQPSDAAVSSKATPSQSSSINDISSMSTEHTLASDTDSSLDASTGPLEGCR

Structure (SMILES): C=C1C(=O)O[C@@H]2[C@@H]3[C@@]4(C=C[C@@]3(C)[C@]3(C4)C(=O)O[C@@H]4[C@H]5C(C)=CC[C@H]5[C@](C)(O)C[C@H](OC(C)=O)[C@H]43)[C@](C)(O)CC[C@@H]12
- fold change (FC) (RAW264.7 [1]): 0.73
- fold change (FC) (JNK1/JNK2 (Mus musculus)): 0.54
- IC50 (RAW264.7 [2]): 6.7 µM
- inhibition (RAW264.7 [2]): Dose-dependent effect
- inhibition [3]: Active
- inhibition (RAW264.7 [4]): Dose-dependent effect
- fold change (FC) (RAW264.7 [5]): 0.21
- inhibition in vivo at 20 mg/kg (Rattus norvegicus): 35%
- fold change (FC) [6]: 0.21
- fold change (FC) (RAW264.7 [7]): 0.9
- inhibition (RAW264.7 [8]): Dose-dependent effect
- inhibition [9]: Active
- fold change (FC) (RAW264.7 [10]): 0.67
- fold change (FC) (RAW264.7 [11]): 0.63
